# TAAR1 antag: antagonists of human TAAR1; Q96RJ0; CHO RD-HGA16 TAAR1, Fluo-8 calcium fluorescence, antagonist; inhibition, % at 3 µM; 360,000 compounds, 1.5% hits; AID 624466;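 active means inhibition above a per-plate cutoff, the mean inhibition of test compounds on that plate plus 3 SD, cut at about 49% in these data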;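 further: 0% = DMSO plus EC80 beta-PEA response and 100% = DMSO alone without agonist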
# Target sequence (Q96RJ0 whole entry, looked up): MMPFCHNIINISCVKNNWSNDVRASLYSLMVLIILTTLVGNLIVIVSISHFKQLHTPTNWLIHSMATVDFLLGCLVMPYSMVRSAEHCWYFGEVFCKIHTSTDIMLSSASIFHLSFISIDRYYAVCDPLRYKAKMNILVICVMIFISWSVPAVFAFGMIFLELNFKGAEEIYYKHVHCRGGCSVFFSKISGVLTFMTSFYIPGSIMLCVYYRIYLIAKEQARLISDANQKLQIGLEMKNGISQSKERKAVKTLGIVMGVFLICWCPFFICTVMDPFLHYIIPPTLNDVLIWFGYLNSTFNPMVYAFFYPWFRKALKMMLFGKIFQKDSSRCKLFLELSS
#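 Test system: hTAAR1-expressing CHO RD-HGA16 cells, Gα16-coupled; Probe or stimulus: EC80 β-phenethylamine stimulus; Compound dosing: single nominal final test compound concentration of 3 µM; Timing: 140 s kinetic read after compound, 140 s after agonist; Signal: Fluo-8 calcium-sensitive fluorescence; Measure: % inhibition of agonist calcium response; Controls: DMSO and EC80 PEA controls.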
# TAAR1 ag: agonists of human TAAR1; Q96RJ0; CHO RD-HGA16 TAAR1, Fluo-8 calcium fluorescence; vehicle wells 0%, saturating PEA agonist 100%; activation, % at 3 µM; 360,000 compounds, 0.99% hits; AID 624467;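 active means activation above the mean activation of all test compounds in the run plus 3 SD, cut at about 38% in these data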
#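 System: CHO-derived RD-HGA16 cells with stable Gα16 and human TAAR1. Times: 17-24 h plating, Fluo-8 75 min 37 °C, 30 min RT. Measured by: calcium-sensitive Fluo-8 signal, excitation 470-495, emission 515-575 nm. Read-out basis: % activation relative to PEA EC100 response. Control set: DMSO and PEA EC100. Repeats: no replicates (n 1).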
# MC4R antagonist: blocks human MC4R cAMP signaling. P32245. MC4R-expressing cells, MTII-stimulated cAMP, LANCE TR-FRET. inhibition, % at 6.5 µM. 360,000 compounds, 0.48% hits. AID 540295;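 active means inhibition above its plate's cutoff, the mean of tested wells on that plate plus 3 SD, cut at about 29% in these data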;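 further: 0% = Melanotan II alone and 100% = Melanotan II plus saturating MCL0020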
#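 System: U2OS cells stably expressing human melanocortin 4 receptor (MC4R). Reagent: Melanotan II challenge after compound preincubation. Doses: 6.5 µM. Times: 30-min compound, 1-h challenge, 1-h detection, room temperature. Measured by: TR-FRET with Eu-cAMP and labeled anti-cAMP, 671 nm. Replicates: singlicate.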
# Beta2AR agonist: agonists of human beta-2 adrenergic receptor inducing internalization | Am2.2-beta2AR cells, FAP receptor internalization, flow cytometry | response, % (test concentration not listed) | AID 504454 | 340,000 compounds, 0.43% hits | P07550;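 active means response above a set limit, near 3 SD of response in nonfluorescent compounds, cut at about 42% in these data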
# HTR2A ag: mouse HTR2A agonism via beta-arrestin recruitment | P35363 | CHO-K1 mHTR2A beta-arrestin complementation, luminescence; percent of 30 µM serotonin response | activation, % at 7.6 µM | 360,000 compounds, 0.66% hits | AID 624169;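 active means activation above a run cutoff, the mean activation of all tested compounds plus 3 SD, cut at about 14% in these data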;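 further: 0% = plate median of compound wells and 100% = 30 µM serotonin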
# MC4R ag barr: activates human MC4R beta-arrestin recruitment | P32245 | U2OS MC4R beta-arrestin complementation, luminescence; percent of melanotan II response, DMSO zero | activation, % at 8.9 µM | 360,000 compounds, 0.98% hits | AID 540308;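 active means activation above a per-plate cutoff, the mean activation of sample wells on that plate plus 3 SD, cut at about 8% in these data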
# The depositor's hits bear a star; / = not tested or not shown. Most compounds without a hit are left out; they make up all but 4.3% or so of the library.
SMILES,TAAR1 antag,TAAR1 ag,MC4R antagonist,Beta2AR agonist,HTR2A ag,MC4R ag barr
O=S(=O)(NCc1ccccc1)c1ccc(NC(=S)NCc2ccco2)cc1,53*,41*,4,5,-6,-1
COc1cc(/C=N/NC(=O)c2ccc(CSc3nc4ccccc4[nH]3)cc2)cc(OC)c1OC,52*,14,25,6,-3,0
CCCC(=O)OCCNc1cc(SCc2ccco2)c2nonc2c1[N+](=O)[O-],3,-1,-9,64*,-3,1
Cc1cccc(C(=O)Nc2oc(-c3ccccc3)cc2C#N)c1,49*,5,24,0,-4,2
CC1=Nc2ccccc2/C1=C/c1nc(-c2ccc(C)s2)oc1O,54*,38*,10,-458,-2,-2
COC(=O)c1ccc2nc(-c3ccc(OC)c(OC)c3)c(Cc3ccc(OC)cc3C)n2c1,-18,3,/,/,4,/
COCCNC(=O)C1CCCN(Cc2ccccc2F)CC1 (configuration not stated),/,/,-8,/,2,-2
COc1ccc(Oc2c(OC)cc(NCc3ccc(CN)cc3)c3ncccc23)cc1,-13,3,-10,/,-8,-3
O=C(NCc1ccc(Cl)cc1)c1ccc(S(=O)(=O)N2CCCCC2)cc1,11,9,-2,10,-6,9.4*
COc1ccc(NC(=O)Nc2ccc3c(c2)CC(=O)N([C@H](C)CO)C[C@H](C)[C@H](CN(C)Cc2ccc(C(=O)O)cc2)O3)cc1,10,3,-10,5,-4,1
O=C1c2ccccc2C(=O)N1CSc1nnc2c3ccccc3n(CCc3ccccc3)c2n1,/,/,2,-14,-5,-2
O=C(CCC1CCCN(C(=O)C2=CCCCC2)C1)N1CCN(c2ccccn2)CC1 (configuration not stated),-5,1,8,-5,-2,-1
CC1(c2ccc(OC(F)F)cc2)NC(=O)N(CC(=O)Nc2ccc(N3CCCCC3)cc2)C1=O (configuration not stated),44,50*,3,-1,6,-3
CN(c1cccc(NC(=O)CN(c2ccc(Cl)c(Cl)c2)S(=O)(=O)c2ccccc2)c1)S(C)(=O)=O,57*,9,0,0,-4,0
COc1cc(N=c2ssnc2Cl)cc(OC)c1OC,22,42*,-4,-2,4,-2
N#Cc1ccccc1NS(=O)(=O)c1cc2c3c(c1)CCN3C(=O)CC2,-29,0,14,-1,5,1
Cc1ccc(C(=O)CCc2ccc(N)cc2)cc1,-6,-1,7,4,4,-2
COc1ccc(N2CCN(C(=O)COC(=O)COc3cc(C)cc(C)c3)CC2)cc1,-15,1,2,1,12,-2
CCOC(=O)C1(CCCc2ccccc2)CCN(C2CCSCC2)CC1,-10,1,1,12,-5,9.2*
O=C(CCn1cccc1)NCc1ccccc1,0,5,-1,-12,1,-3
O=C(CCN1C(=O)/C(=C/c2ccccc2Cl)SC1=S)Nc1cccnc1,50*,10,2,-8,3,1
Cc1ccc(Oc2nc(-c3ccccc3)ncc2S(=O)(=O)c2ccc(C)cc2)cc1,-8,1,1,5,-8,-3
COc1ccccc1NC(=O)COC(=O)c1c[nH]c2ccccc12,49*,8,9,7,0,4
O=C(CSc1nc(-c2ccccc2)nc2ccc(F)cc12)Nc1ccc(C(=O)O)cc1,43,12,1,0,4,-1
O=C(NCc1cccnc1)/C(=C\c1ccc(-c2ccc(Br)cc2)o1)S(=O)(=O)c1ccccc1,12,10,5,35,-6,-4
CC(C)(CO)NCc1ccccc1OCC(=O)Nc1ccccc1,8,-1,-5,6,3,0
Cc1ccc(C)c(NS(=O)(=O)c2ccc3c(c2)Cc2cc(S(=O)(=O)Nc4cc(C)ccc4C)ccc2-3)c1,-6,0,9,1,-8,8.8*
O=C(O)/C=C/c1cn(-c2ccccc2)nc1-c1ccccc1,-9,0,25,8,2,1
COc1cc2ccccc2cc1C(=O)N/N=C/c1cccs1,-13,1,-16,/,-9,0
CCOC(=O)c1nn(-c2cccc(OC)c2)c(-c2ccccc2)c1C(=O)c1ccccc1,56*,0,3,2,-5,0
